One may read the IC50 as the concentration that gives 50% inhibition.

Data on five compounds can be found in PMC10203771 (Saudi Pharmaceutical Journal : SPJ, 2023).

SMILES strings stand for the structures. In brackets after ≈: the same amount, converted by molar mass.

The subject of assay [1] is Bacillus subtilis. The experiment in a line: Antibacterial assay. The settings on record: Gram-positive. Format: cell-based.
For assay [2], the system named is Pseudomonas aeruginosa. In words: Antibacterial assay. Format: cell-based. The settings on record: Gram-negative.
Assay [3] deals with Escherichia coli. In words: Antibacterial assay. The settings on record: Gram-negative. Format: cell-based.
In assay [4] the test system is Proteus vulgaris. The experiment in a line: Antibacterial assay. The settings on record: Gram-negative. Format: cell-based.
For assay [5], the system named is Staphylococcus aureus. The experiment in a line: Antibacterial assay. The settings on record: Gram-positive. Format: cell-based.
Assay [6] in a line: DPPH free radical scavenging assay. The settings on record: t = 16 min. In short, it runs like this: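 Radical scavenging was read by absorbance. Percent inhibition = (Abs0 − AbsT)/Abs0 × 100, where Abs0 is the control at t = 0 and AbsT is the sample with DPPH at t = 16 min.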
For orientation: DPPH is a stable violet radical that fades when it is reduced.

The subject of assay [7] is HT-29 cells. The experiment in a line: Cell viability. Format: cell-based. The settings on record: Homo sapiens, HT-29, read-out: IC50 (mean ± SD; n = 3). In short, it runs like this:
(§1)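 Cells were grown in medium with 10% FBS and penicillin/streptomycin 100 units/mL, humidified, at 37 °C and 5% CO2; HT-29 and HEKa were in RPMI-1640. About 2000 cells/well were seeded in 96-well plates. Cells were rinsed once with PBS and five times with distilled water.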

The test system of assay [8] is PC-3 cells. The experiment in a line: Cell viability. Format: cell-based. The settings on record: Homo sapiens, PC-3, read-out: IC50 (mean ± SD; n = 3). The method, boiled down:
as §1

For assay [9], the system named is HepG2 cells. In words: Cell viability. Format: cell-based. The settings on record: Homo sapiens, HepG2, read-out: IC50 (mean ± SD; n = 3). In short, it runs like this:
as §1

Assay [10] relates to HEKa cells. In words: Cell viability. Format: cell-based. The settings on record: Homo sapiens, read-out: IC50 (mean ± SD; n = 3). In short, it runs like this:
as §1

For assay [11], the system named is HT-29 cells. The experiment in a line: Cell cycle analysis. Format: cell-based, human. The settings on record: HT-29, 48 h.
Assay [12] deals with HepG2 cells. In words: Cell cycle analysis. Format: cell-based, human. The settings on record: HepG2, 48 h.
In assay [13] the test system is Candida albicans. In words: Antifungal assay. Format: cell-based. The settings on record: C. albicans. The method, boiled down: (§2)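 Antifungal agar diffusion read as inhibition zone diameter in mm, with amphotericin B as positive control.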
In assay [14] the test system is C. tropicalis. In words: Antifungal assay. Format: cell-based, Candida tropicals. The method, boiled down: as §2
For assay [15], the system named is Aspergillus niger. The experiment in a line: Antifungal assay. Format: cell-based. The settings on record: A. niger. The method, boiled down:
as §2

For assay [16], the system named is Aspergillus flavus. In words: Antifungal assay. Format: cell-based. The settings on record: A. flavus. In short, it runs like this: as §2

As to `CC1(C)S[C@@H]2[C@H](NC(=O)[C@H](N)c3ccc(O)cc3)C(=O)N2[C@H]1C(=O)O` [Amoxicillin], the Inhibition zone in assay [1] is 23 ± 6.40 mm; in assay [2], 39 ± 2.40 mm; in [3] it was 33 ± 2.90 mm; in assay [4] it was 30 ± 4.00 mm; in [5] it was 20 ± 1.90 mm.

As for `CC1(C)C[C@H](O)C[C@@]2(C)OC(=O)C=C12` [Compound 3, loliolide], the “IC50 (DPPH free radical scavenging)” value in assay [6] worked out at 55.9 µg/mL (≈ 285 µM). Moreover, the Inhibition zone in assay [1] came to 15 ± 1.70 mm; in assay [2] it was 09 ± 1.20 mm; in assay [3] it was 10 ± 1.40 mm; in assay [4], 10 ± 1.50 mm; in assay [5] it was 16 ± 1.90 mm. For the same compound, the IC50 in assay [7] worked out at 8.9 ± 0.97 µg/mL (≈ 45.4 µM); in assay [8], 11.9 ± 1.31 µg/mL (≈ 60.6 µM); in [9], 4.6 ± 0.51 µg/mL (≈ 23.4 µM); in [10], 3.1 ± 0.1 µg/mL (≈ 15.8 µM).

`COc1cccc2c1C(=O)c1c(O)c3c(c(O)c1C2=O)C[C@@](O)(C(=O)CO)C[C@@H]3O[C@H]1C[C@H](N)[C@H](O)[C@H](C)O1` [Doxorubicin]: the IC50 is 1.7 ± 0.02 µg/mL (≈ 3.13 µM) in [7] and 0.7 ± 0.04 µg/mL (≈ 1.29 µM) in [10]. For the same compound, the “cell cycle arrest phase” value in assay [11] and in assay [12] was “arrested in G2 phase” each time.

On to `C[C@@H]1[C@H](O)[C@@H](C)/C=C/C=C/C=C/C=C/C=C/C=C/C=C/[C@H](O[C@@H]2O[C@H](C)[C@@H](O)[C@H](N)[C@@H]2O)C[C@@H]2O[C@](O)(C[C@@H](O)C[C@@H](O)[C@H](O)CC[C@@H](O)C[C@@H](O)CC(=O)O[C@H]1C)C[C@H](O)[C@H]2C(=O)O` [amphotericin B], for which the “diameter of inhibition zone” value amounted to 29 ± 0.90 mm in assay [13], 25 ± 0.87 mm in [14], 41 ± 0.70 mm in assay [15] and 33 ± 1.11 mm in assay [16].

Take `O=C1O[C@H]([C@@H](O)CO)C(O)=C1O` [vitamin C]: the “IC50 (DPPH free radical scavenging)” value in assay [6] was determined as 14.2 µg/mL (≈ 80.6 µM).
